Assay [1] can be described thus: Inhibition of Escherichia coli FabI. Summed up:
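His-tagged E. coli FabI (gene from E. coli DH5α, expressed in E. coli TOP10 with arabinose induction, Ni-NTA purified) at 50 µg/mL in 100 mM sodium phosphate pH 7.4 with 0.25 mM crotonoyl-CoA and 0.4 mM NADH. Reaction started by enzyme addition; NADH consumption followed at 340 nm for 10 min at room temperature; IC50 = concentration halving activity.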

In assay [2] the target is T1, Enoyl-(Acyl-carrier-protein) reductase (Streptococcus pneumoniae, UniProt Q9FBC5).
T1 sequence (Q9FBC5 whole entry): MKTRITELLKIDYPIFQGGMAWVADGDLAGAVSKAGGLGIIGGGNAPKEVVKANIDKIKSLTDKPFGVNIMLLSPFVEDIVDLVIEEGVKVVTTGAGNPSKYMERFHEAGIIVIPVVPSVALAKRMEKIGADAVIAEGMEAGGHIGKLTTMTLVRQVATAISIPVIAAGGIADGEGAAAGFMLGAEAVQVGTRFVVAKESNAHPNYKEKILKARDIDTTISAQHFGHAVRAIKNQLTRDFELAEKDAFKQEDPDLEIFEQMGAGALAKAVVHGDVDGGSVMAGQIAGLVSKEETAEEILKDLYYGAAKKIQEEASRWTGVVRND
The experiment in a line: Inhibition of Streptococcus pneumoniae FabK. Summed up:
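C-terminal His-tagged FabK from S. pneumoniae R6, expressed in E. coli BL21(DE3) with 1 mM IPTG, Ni-NTA purified, used at 2 µg/mL. Buffer 100 mM MES pH 7.0, 100 mM NH4Cl, 0.2 mM crotonoyl-CoA, 0.4 mM NADH; enzyme-initiated. Absorbance at 340 nm read for 10 min at room temperature; IC50 = concentration giving 50% activity reduction.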

Another assay relates to Streptococcus pneumoniae. Description: Antibacterial activity against Streptococcus pneumoniae KU197. The format is functional. Summed up: (§1)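 Broth microdilution per NCCLS M7-A6; MIC taken as lowest concentration preventing visible growth. Strains: S. aureus ATCC29213 and S. pneumoniae KU197 (PRSP).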
For another assay, the system named is Staphylococcus aureus. The experiment in a line: Antibacterial activity against Staphylococcus aureus ATCC 29213. The format is functional. Summed up: as §1
In another assay the test system is K562. The experiment in a line: Cytotoxicity against human K562 cells. The format is functional, cell-based.

Values after ≈ are worked out from the molar mass of the structure shown. Where only a bound is given, the exact number is not on record here.

As a reminder, the IC50 is the concentration that gives 50% inhibition. Usually MIC stands for the least concentration at which growth counts as inhibited. High values mean a need for much substance, low ones inhibition by little substance. `O=C([O-])COc1ccc(-c2cnc(CNC(=O)Nc3ncc(Sc4ccccn4)s3)[nH]2)cc1.[Na+]`: the IC50 in assay [1] was greater than 32000 nM; in assay [2] it was 34 nM. In addition, the minimum inhibitory concentration (MIC) against Streptococcus pneumoniae is greater than 32 µg/mL.
For `Cc1c(Cc2c(Cl)cccc2Cl)c(=O)ccn1CCc1ccc(-c2c[nH]c(CNC(=O)Nc3ncc[nH]3)n2)cc1`, the half-maximal inhibitory concentration (IC50) in assay [1] was 930 nM; in assay [2] it was greater than 32000 nM; in the assay with K562, greater than 69000 nM. The MIC against Streptococcus pneumoniae and against Staphylococcus aureus was greater than 32 µg/mL in each case.
`Cc1c(Cc2c(Cl)cccc2Cl)c(=O)ccn1CCc1ccc(-c2c[nH]c(CNC(=O)Nc3nc4ccc(S(C)(=O)=O)cc4s3)n2)cc1`: the results for the IC50 (in assay [1]; in assay [2]; in the assay on K562) were 380 nM, 4.5 nM and greater than 69000 nM, respectively. The minimum inhibitory concentration (MIC) was 0.5 µg/mL (≈ 0.693 µM) in the assay on Streptococcus pneumoniae and greater than 32 µg/mL against Staphylococcus aureus.
In the same order, the values of `Cc1c(Cc2c(Cl)cccc2Cl)c(=O)ccn1CCc1ccc(-c2c[nH]c(CNC(=O)Nc3ncc(Sc4ccccn4)s3)n2)cc1` are 560 nM, 16 nM, greater than 69000 nM, 2 µg/mL (≈ 2.85 µM) and greater than 32 µg/mL.
In the same order, the values of `Cc1c(Cc2c(Cl)cccc2Cl)c(=O)ccn1CCCc1ccc(-c2c[nH]c(CNC(=O)Nc3ncc(Br)s3)n2)cc1` are 340 nM, 6600 nM, greater than 69000 nM, greater than 32 µg/mL and greater than 32 µg/mL.
For `Cc1c(Cc2c(Cl)cccc2Cl)c(=O)ccn1/C=C/c1ccc(-c2c[nH]c(CNC(=O)Nc3ncc(Br)s3)n2)cc1`, the IC50 in assay [1] was greater than 32000 nM; in assay [2], greater than 30000 nM; with K562, greater than 69000 nM.
In the case of `O=C(NCc1ncc(-c2cccc(Br)c2)[nH]1)Nc1ncc(Sc2ccccn2)s1`, the half-inhibitory concentration (IC50) was greater than 32000 nM in assay [1] and 5.3 nM in assay [2]. In the assay with Streptococcus pneumoniae, this molecule registered an MIC of 16 µg/mL (≈ 32.8 µM).
In assay [1], `CS(=O)(=O)c1ccc2nc(NC(=O)NCc3nc(-c4ccccc4)c[nH]3)sc2c1` showed a half-maximal inhibitory concentration (IC50) greater than 32000 nM. The molecule further came in with an MIC in the assay on Staphylococcus aureus greater than 64 µg/mL.
As for `Cc1c(Cc2c(Cl)cccc2Cl)c(=O)ccn1Cc1ccc(-c2c[nH]c(CNC(=O)Nc3ncc(Br)s3)n2)cc1`, the values for the IC50 (in assay [1]; in assay [2]; in the assay on K562) were 820 nM, 11000 nM and greater than 69000 nM, respectively. Further, the minimum inhibitory concentration (MIC) in the assay with Streptococcus pneumoniae and in the assay with Staphylococcus aureus was greater than 32 µg/mL each time.
As for `O=C(NCc1ncc(-c2ccc(Br)cc2)[nH]1)Nc1ncc(Sc2ccccn2)s1`, the IC50 is greater than 32000 nM in assay [1] and 2.4 nM in assay [2]. This molecule displayed a minimal inhibitory concentration (MIC) in the assay with Streptococcus pneumoniae of 0.25 µg/mL (≈ 0.513 µM).
With `Cc1c(Cc2c(Cl)cccc2Cl)c(=O)ccn1CCc1ccc(-c2c[nH]c(CNC(=O)Nc3ncc(S(C)(=O)=O)s3)n2)cc1`, the half-maximal inhibitory concentration (IC50) was 310 nM in assay [1], 9.4 nM in assay [2] and greater than 69000 nM with K562. Besides, the MIC against Streptococcus pneumoniae is 1 µg/mL (≈ 1.49 µM); with Staphylococcus aureus it was greater than 32 µg/mL.
Turning to `Oc1cc(Cl)ccc1Oc1ccc(Cl)cc1Cl` [TRICLOSAN], the values for the 50% inhibitory concentration (IC50) in assay [1] and in assay [2] were 900 nM and greater than 32000 nM, respectively. This molecule displayed a minimal inhibitory concentration (MIC) in the assay on Staphylococcus aureus of 0.063 µg/mL (≈ 0.218 µM).
Consider `O=C(NCc1ncc(-c2ccccc2)[nH]1)Nc1ncc(Sc2ccccn2)s1`, for which the IC50 in assay [1] is greater than 32000 nM; in assay [2] it was 42 nM. The molecule further had an MIC in the assay on Streptococcus pneumoniae of 2 µg/mL (≈ 4.9 µM).
In the case of `Cn1cc(CNC(=O)/C=C/c2cnc3c(c2)CCC(=O)N3)c2ccccc21`, the IC50 in assay [1] was 200 nM; in assay [2], greater than 32000 nM. Also, the MIC is greater than 32 µg/mL against Streptococcus pneumoniae and 0.063 µg/mL (≈ 0.175 µM) against Staphylococcus aureus.
`Cc1c(Cc2c(Cl)cccc2Cl)c(=O)ccn1C/C=C/c1ccc(-c2c[nH]c(CNC(=O)Nc3ncc(Br)s3)n2)cc1`: the values for the IC50 (in assay [1]; in assay [2]; in the assay with K562) were 290 nM, 9000 nM and greater than 69000 nM, respectively. Also, the MIC in the assay with Streptococcus pneumoniae and in the assay with Staphylococcus aureus was greater than 32 µg/mL each time.
On to `Cc1c(Cc2c(Cl)cccc2Cl)c(=O)ccn1CCc1ccc(-c2c[nH]c(CNC(=O)Nc3ncc(Br)s3)n2)cc1`, for which the half-inhibitory concentration (IC50) is 570 nM in assay [1], 29 nM in assay [2] and greater than 69000 nM in the assay on K562. Besides, the minimal inhibitory concentration (MIC) in the assay with Streptococcus pneumoniae is 8 µg/mL (≈ 11.9 µM); in the assay with Staphylococcus aureus, greater than 32 µg/mL.

The values are drawn from ChEMBL document CHEMBL1148781, “Phenylimidazole derivatives of 4-pyridone as dual inhibitors of bacterial enoyl-acyl carrier protein reductases FabI and FabK” (J Med Chem, 2007).
